Test results taken from ChEMBL document CHEMBL5724801, “EUbOPEN Chemogenomics Library - Multiplex” (2024).
“And” between values parts separate entries of the source, which are not always exact repeats. Equal values may be shown once.

Tested on: HEK-293T
Assay: Multiplex assay against HEK293T
Assay type: toxicity, cell-based
Conditions: human
How it was run: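 With compound added, live cells were imaged on a CQ1 microscope at 37°C and 5% CO2; staining with Hoechst33342, BioTracker Green Microtubule Cytoskeleton Dye, MitoTracker Red and Annexin V Alexa Fluor 680 had been done at seeding. The CellPathfinder machine-learning gating scheme split cells into Hoechst high-intensity objects or normal cells, normal cells into healthy, pyknosed or fragmented nuclei, and pyknosed cells into mitotic or apoptotic. The tubulin, mitochondrial-mass and membrane-permeability phenotypes are per cents of healthy-nucleus cells.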

[1] = 12 h, 1 µM, compound concentration 1 uM
[2] = 12 h, 10 µM, compound concentration 10 uM
[3] = 24 h, 1 µM, compound concentration 1 uM
[4] = 24 h, 10 µM, compound concentration 10 uM
[5] = 48 h, 1 µM, compound concentration 1 uM
[6] = 48 h, 10 µM, compound concentration 10 uM

## Cc1cc(C)c(NC(=O)C2CC3CCC2C3)c(C)c1 (stereo not given)
[1]
  Population Apoptotic (%): 10.42% and 11.4%
  Population Fragmented Nuclei (%): 4.2% and 7.23%
  Population Healthy Nuclei (%): 55.46% and 24.1%
  Population Hoechst High Intensity Objects (%): 0.83% and 0%
  Population Membrane Permeable-Phenotype (%): 0.51% and 2.5%
  Population Mitochondria Different-Phenotype (%): 38.89% and 22.5%
  Population Mitotic Cells (%): 89.58% and 88.6%
  Population Normal (%): 99.17% and 100%
  Population Pyknosed Nuclei (%): 40.34% and 68.67%
  Total Cell Count: 360 and 166
[2]
  Population Apoptotic (%): 15.2%
  Population Fragmented Nuclei (%): 3.72% and 4.14%
  Population Healthy Nuclei (%): 44.63% and 21.89%
  Population Hoechst High Intensity Objects (%): 0.82% and 0%
  Population Membrane Permeable-Phenotype (%): 0.93% and 2.7%
  Population Mitochondria Different-Phenotype (%): 32.41% and 16.22%
  Population Mitotic Cells (%): 84.8%
  Population Normal (%): 99.18% and 100%
  Population Pyknosed Nuclei (%): 51.65% and 73.96%
  Total Cell Count: 244 and 169
[3]
  Population Apoptotic (%): 14.08% and 10%
  Population Fragmented Nuclei (%): 1.7% and 6.43%
  Population Healthy Nuclei (%): 74.19% and 29.24%
  Population Hoechst High Intensity Objects (%): 0%
  Population Membrane Permeable-Phenotype (%): 1.6% and 0%
  Population Mitotic Cells (%): 85.92% and 90%
  Population Normal (%): 100%
  Population Pyknosed Nuclei (%): 24.11% and 64.33%
  Population Tubulin-Different-Phenotype (%): 17.39% and 0%
[4]
  Population Apoptotic (%): 17.76% and 15.52%
  Population Fragmented Nuclei (%): 1.69% and 2.58%
  Population Healthy Nuclei (%): 72.53% and 37.63%
  Population Hoechst High Intensity Objects (%): 0%
  Population Membrane Permeable-Phenotype (%): 0.33% and 1.37%
  Population Mitochondria Different-Phenotype (%): 17.61% and 20.55%
  Population Mitotic Cells (%): 82.24% and 84.48%
  Population Normal (%): 100%
  Population Pyknosed Nuclei (%): 25.78% and 59.79%
  Population Tubulin-Different-Phenotype (%): 14.95% and 10.96%
  Total Cell Count: 415 and 194
[5]
  Population Apoptotic (%): 8.16% and 13.89%
  Population Fragmented Nuclei (%): 2.91% and 1.03%
  Population Healthy Nuclei (%): 86.66% and 62.05%
  Population Hoechst High Intensity Objects (%): 0% and 1.52%
  Population Membrane Permeable-Phenotype (%): 4.67% and 2.48%
  Population Mitochondria Different-Phenotype (%): 12.37% and 24.79%
  Population Mitotic Cells (%): 91.84% and 86.11%
  Population Normal (%): 100% and 98.48%
[6]
  Population Apoptotic (%): 9.24% and 23.08%
  Population Fragmented Nuclei (%): 2.94% and 2.43%
  Population Healthy Nuclei (%): 84.08% and 71.26%
  Population Hoechst High Intensity Objects (%): 0%
  Population Membrane Permeable-Phenotype (%): 4.15% and 3.98%
  Population Mitochondria Different-Phenotype (%): 20.62% and 28.98%
  Population Mitotic Cells (%): 90.76% and 76.92%
  Population Normal (%): 100%
  Population Pyknosed Nuclei (%): 12.98% and 26.32%

## Cc1[nH]nc2ccc(-c3cncc(OCC(N)Cc4c[nH]c5ccccc45)c3)cc12 (stereo not given)
[1]
  Population Apoptotic (%): 14.46% and 12.06%
  Population Fragmented Nuclei (%): 1.15% and 2.53%
  Population Hoechst High Intensity Objects (%): 0.86% and 0%
  Population Membrane Permeable-Phenotype (%): 1.98% and 0%
  Population Mitotic Cells (%): 85.54% and 87.94%
  Population Normal (%): 99.14% and 100%
  Population Pyknosed Nuclei (%): 69.74% and 89.24%
  Total Cell Count: 350 and 158
[2]
  Population Apoptotic (%): 26.81% and 37.12%
  Population Fragmented Nuclei (%): 0.85% and 0%
  Population Healthy Nuclei (%): 5.1% and 3.65%
  Population Hoechst High Intensity Objects (%): 0.28% and 0%
  Population Membrane Permeable-Phenotype (%): 0%
  Population Mitochondria Different-Phenotype (%): 16.67% and 0%
  Population Mitotic Cells (%): 73.19% and 62.88%
  Population Normal (%): 99.72% and 100%
  Population Pyknosed Nuclei (%): 94.05% and 96.35%
  Total Cell Count: 354 and 137
[3]
  Population Apoptotic (%): 39.92% and 29.58%
  Population Fragmented Nuclei (%): 0.63% and 1.97%
  Population Hoechst High Intensity Objects (%): 0.62% and 0%
  Population Membrane Permeable-Phenotype (%): 1.59% and 0%
  Population Mitochondria Different-Phenotype (%): 34.92% and 28.57%
  Population Mitotic Cells (%): 60.08% and 70.42%
  Population Normal (%): 99.38% and 100%
  Population Pyknosed Nuclei (%): 79.56% and 93.42%
  Total Cell Count: 320 and 152
[4]
  Population Apoptotic (%): 80.3% and 96.64%
  Population Fragmented Nuclei (%): 0.86% and 2.34%
  Population Healthy Nuclei (%): 3.15% and 4.69%
  Population Hoechst High Intensity Objects (%): 0.85% and 0%
  Population Membrane Permeable-Phenotype (%): 0% and 16.67%
  Population Mitochondria Different-Phenotype (%): 72.73% and 33.33%
  Population Normal (%): 99.15% and 100%
  Population Pyknosed Nuclei (%): 95.99% and 92.97%
  Population Tubulin-Different-Phenotype (%): 72.73% and 33.33%
  Total Cell Count: 352 and 128
[5]
  Population Apoptotic (%): 57.46% and 49.23%
  Population Fragmented Nuclei (%): 2.33% and 1.39%
  Population Healthy Nuclei (%): 21.93% and 8.33%
  Population Hoechst High Intensity Objects (%): 0.33% and 0.69%
  Population Membrane Permeable-Phenotype (%): 0%
  Population Mitochondria Different-Phenotype (%): 86.36% and 58.33%
  Population Mitotic Cells (%): 42.54% and 50.77%
  Population Normal (%): 99.67% and 99.31%
  Population Pyknosed Nuclei (%): 75.75% and 90.28%
  Total Cell Count: 302 and 145
[6]
  Population Apoptotic (%): 80.14% and 100%
  Population Fragmented Nuclei (%): 0.68% and 1.68%
  Population Healthy Nuclei (%): 3.73% and 4.2%
  Population Hoechst High Intensity Objects (%): 3.91% and 0%
  Population Membrane Permeable-Phenotype (%): 9.09% and 0%
  Population Mitochondria Different-Phenotype (%): 54.55% and 40%
  Population Mitotic Cells (%): 19.86% and 0%
  Population Normal (%): 96.09% and 100%
  Population Pyknosed Nuclei (%): 95.59% and 94.12%
  Population Tubulin-Different-Phenotype (%): 45.45% and 40%
  Total Cell Count: 307 and 119
